From paper PMC6421538 (ACS Medicinal Chemistry Letters, 2019)
Where “and” joins values, the source holds several entries; their conditions need not be identical. Identical values can stand only once. Like-named read-outs stand apart in the source and are kept apart here.

Assays:
total Aβ1–x = total Aβ1–x formation; format: cell-based
Aβ1–37 and Aβ1–38 = experiment: urea gel Western blotting of Aβ species; format: cell-based
rabbit telemetry study = format: in vivo
[1] = in vitro biotransformation assays; format: in vitro ADME
[2] = 4 day oral dosing study in rats; format: in vivo
hERG ion channel = hERG ion channel (Homo sapiens, UniProt Q12809); experiment: hERG patch-clamp electrophysiology; format: cell-based
Sequence of hERG ion channel (Q12809 whole entry): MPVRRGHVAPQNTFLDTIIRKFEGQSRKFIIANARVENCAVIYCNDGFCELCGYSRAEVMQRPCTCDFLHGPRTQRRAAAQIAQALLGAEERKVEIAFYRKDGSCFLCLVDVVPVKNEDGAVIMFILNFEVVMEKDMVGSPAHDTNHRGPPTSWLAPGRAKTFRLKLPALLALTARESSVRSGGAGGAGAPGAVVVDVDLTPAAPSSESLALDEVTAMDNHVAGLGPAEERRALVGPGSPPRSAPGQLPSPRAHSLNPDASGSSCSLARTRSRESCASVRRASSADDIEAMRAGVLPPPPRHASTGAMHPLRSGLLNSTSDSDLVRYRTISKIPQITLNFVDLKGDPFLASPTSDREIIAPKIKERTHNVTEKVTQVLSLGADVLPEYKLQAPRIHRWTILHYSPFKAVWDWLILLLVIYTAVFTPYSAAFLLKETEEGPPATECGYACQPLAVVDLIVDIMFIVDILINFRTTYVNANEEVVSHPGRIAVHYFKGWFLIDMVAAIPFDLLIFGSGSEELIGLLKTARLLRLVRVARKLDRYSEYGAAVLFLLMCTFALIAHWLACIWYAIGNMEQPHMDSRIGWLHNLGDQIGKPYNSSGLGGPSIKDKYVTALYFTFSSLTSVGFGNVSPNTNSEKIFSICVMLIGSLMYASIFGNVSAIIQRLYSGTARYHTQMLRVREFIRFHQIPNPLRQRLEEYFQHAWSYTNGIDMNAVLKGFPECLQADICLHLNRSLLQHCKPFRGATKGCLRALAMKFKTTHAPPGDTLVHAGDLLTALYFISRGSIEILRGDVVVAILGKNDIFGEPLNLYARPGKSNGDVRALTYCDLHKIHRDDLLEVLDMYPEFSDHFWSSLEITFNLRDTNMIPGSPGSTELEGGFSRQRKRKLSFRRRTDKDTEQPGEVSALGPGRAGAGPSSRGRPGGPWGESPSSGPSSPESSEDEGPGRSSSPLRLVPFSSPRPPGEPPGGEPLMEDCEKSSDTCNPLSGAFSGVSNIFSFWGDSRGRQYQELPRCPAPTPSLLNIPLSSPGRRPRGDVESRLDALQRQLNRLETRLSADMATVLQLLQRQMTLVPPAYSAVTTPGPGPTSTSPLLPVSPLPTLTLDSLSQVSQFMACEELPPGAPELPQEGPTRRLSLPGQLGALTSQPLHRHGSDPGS

CYP3A4 [3] = biological target: T1, CYP3A4 (Homo sapiens, UniProt P08684); experiment: CYP 3A4 HLM time-dependent inhibition; format: in vitro ADME
T1 sequence (P08684 whole entry): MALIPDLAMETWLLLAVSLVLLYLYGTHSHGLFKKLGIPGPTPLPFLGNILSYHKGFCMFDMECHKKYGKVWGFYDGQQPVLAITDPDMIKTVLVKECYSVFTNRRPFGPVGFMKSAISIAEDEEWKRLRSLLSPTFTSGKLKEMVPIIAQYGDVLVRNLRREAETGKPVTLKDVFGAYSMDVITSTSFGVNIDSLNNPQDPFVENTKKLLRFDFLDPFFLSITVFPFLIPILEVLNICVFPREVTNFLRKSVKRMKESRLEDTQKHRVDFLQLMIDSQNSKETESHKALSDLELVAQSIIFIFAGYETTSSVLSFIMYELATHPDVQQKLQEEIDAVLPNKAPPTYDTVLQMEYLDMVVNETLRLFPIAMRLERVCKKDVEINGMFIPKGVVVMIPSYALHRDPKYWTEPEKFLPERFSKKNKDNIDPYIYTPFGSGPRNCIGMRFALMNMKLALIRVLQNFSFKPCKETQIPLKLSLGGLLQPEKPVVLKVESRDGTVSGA

[4] = 2-week oral repeat dose toxicity study in rats; format: in vivo
In short: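 Rats received the test compound orally for 2 weeks at 10, 30 and 100 mg/kg in repeat dosing. Endpoints included signs of stress, food consumption, duodenal histology for Notch-related goblet cell metaplasia, and liver for hepatotoxicity and necrosis.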

[5] = pharmacokinetics in cynomolgus monkey; conditions: male, in vivo, iv, 1 mg/kg
pharmacokinetics in dog = conditions: male, beagle, in vivo, iv, 1 mg/kg
[6] = projected human PK and dose; conditions: 110 mg QD, steady state
In short: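 Human PK was predicted by allometric scaling of rat, dog and cynomolgus monkey PK, then combined with a rat PK/PD indirect response model.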

[7] = hemodynamics in conscious rats; format: in vivo; conditions: any dose studied
CYP2C subfamily = experiment: CYP inhibition in human liver microsomes, CYP2C subfamily; format: in vitro ADME
[8] = tested on: rest of the CYP isoforms tested (other than the CYP2C subfamily); experiment: CYP inhibition in human liver microsomes, rest of isoforms; format: in vitro ADME
CYP3A4 mRNA = CYP3A4 mRNA induction in cryopreserved primary human hepatocytes; format: cell-based; conditions: 3.3–10 μM
H4-APPsw cells = experiment: Aβ species in cultured H4-APPsw cells by mass spectrometry; format: cell-based
CYP3A4 [9] = biological target: T1, CYP3A4; experiment: recombinant CYP3A4 inhibition; format: in vitro ADME
In short: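 Recombinant human CYP3A4 was incubated with the test compound for 30 min, and an IC50 was determined.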

acute oral dose in dogs = format: in vivo
In short: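 Dogs received a single acute oral dose of 300 mg/kg. Bilirubin and other clinical pathology were assessed, and plasma Cmax and AUC were measured. Margins were taken relative to projected human Cmax and AUC at the efficacious clinical dose.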

Caco-2 permeability = format: in vitro ADME; conditions: human
pharmacokinetics in rat = conditions: Sprague-Dawley, in vivo, iv, 2 mg/kg
Aβ peptide species = conditions: intravenous administration; cited from earlier work
[10] = cited from earlier work
[11] = single oral doses 10 to 1200 mg, multiweek daily 50 to 200 mg

For `CNc1nc(Nc2ccc(-n3cncn3)c(OC)c2)nc(-c2ccccc2)n1` [Compound 1], the “effect on total Aβ1–x formation” value (total Aβ1–x) was “No effect” and the “levels of Aβ1–37 and Aβ1–38” value (Aβ1–37 and Aβ1–38) was “increased levels”.
For `CNc1nc(Nc2ccc(-n3cnc(Cl)c3)c(OC)c2)nc2c1CC[C@H]2c1ccccc1` [Compound 3], the “safety margin vs the hERG NOAEL” value (rabbit telemetry study; rabbit telemetry) was 40 fold, the metabolism [1] was “confined to N-demethylation and monohydroxylation of the D-ring” and the tissue examination finding ([2]; 4 days oral, 10, 30, and 100 mg/kg) was “hepatocellular necrosis at all doses studied”. For the same molecule, the plasma bilirubin finding ([2]; 4 days oral, all doses, visibly yellow plasma) was “increase in unconjugated bilirubin”.
In the case of `CNc1nc(Cc2ccccc2)nc(Nc2ccc(-n3cnc(C)c3)c(OC)c2)n1` [Compound 2, 6-benzyl-N2-(3-methoxy-4-(4-methyl-1H-imidazol-1-yl)phenyl)-N4-methyl-1,3,5-triazine-2,4-diamine], the hERG inhibition (hERG ion channel; in words) is reported as “potent hERG inhibition” and the CYP3A4 inhibition (CYP3A4 [3]; in words) is reported as “potent and time-dependent CYP3A4 inhibition”.
In the case of `CNc1nc(Nc2ccc(-n3cnc(C)n3)c(OC)c2)nc2c1CC[C@H]2c1ccc(F)cc1` [Compound 4, (S)-7-(4-fluorophenyl)-N^2-(3-methoxy-4-(3-methyl-1H-1,2,4-triazol-1-yl)phenyl)-N^4-methyl-6,7-dihydro-5H-cyclopenta[d]pyrimidine-2,4-diamine], the “Notch-related goblet cell metaplasia in the duodenum” value ([4]; 2-week oral) is reported as “no Notch-related goblet cell metaplasia”, the bilirubin finding ([4]; 2-week oral) is reported as “minimal, nontoxicologically significant bilirubin elevation” and the hepatotoxicity or necrosis ([4]; 2-week oral) is reported as “no hepatotoxicity or necrosis was observed”. The tolerability ([4]; 2-week oral, 10, 30, and 100 mg/kg) was “well tolerated”, the “findings in high dose group” value ([4]; 2-week, 100 mg/kg oral) was “stress and reduced food consumption effects” and the “margin over the projected human efficacious exposure at the NOAEL” value ([4]; 2-week, NOAEL 30 mg/kg, vs 4 μM·h) was 48 fold. For the same molecule, the “fold less potent at hERG than compound 3” value (hERG ion channel) was 6 fold, the clearance at 24 h [5] was 31.3 ± 9.5 mL/min/kg and the clearance at 24 h (pharmacokinetics in dog) was 12.5 ± 1.2 mL/min/kg. The “change in QTcf” value (rabbit telemetry study; unconscious rabbits, 3 mg/kg) was “no change”, the exposure (rabbit telemetry study; unconscious rabbits, 10 mg/kg) was 50 µM and the hemodynamic effects (rabbit telemetry study; unconscious rabbits, doses of 10 mg/kg and higher) was “increased blood pressure and decreased heart rate”. The “projected human brain Aβ1–42 reduction” value [6] was 31%, the “hemodynamic effects (blood pressure, heart rate)” value [7] was “not seen” and the “total Aβ1–x” value (total Aβ1–x; concentrations up to 10 μM, Aβ1–x ELISA, H4-APPsw cells) was “unchanged”. For the same molecule, the “CYP2C subfamily IC50s” value (CYP2C subfamily) was “single digit micromolar”, the IC50 [8] was greater than 17 µM and the “elevation of CYP3A4 mRNA” value (CYP3A4 mRNA) was 36–43%. For the same molecule, the “change in Aβ1–37 and Aβ1–38” value (H4-APPsw cells) was “corresponding increase”, the “change in Aβ1–42 and Aβ1–40” value (H4-APPsw cells) was “large decrease” and the IC50 (CYP3A4 [9]) was 0.51 µM. The “margin in Cmax to the projected efficacious clinical dose” value (acute oral dose in dogs; 300 mg/kg) was 43 fold, the tolerability (acute oral dose in dogs; acute oral dose of 300 mg/kg) was “tolerated with no significant changes in bilirubin levels or other clinical pathological assessments” and the Papp (Caco-2 permeability) was 3.5 ×10⁻⁶ cm/s. The clearance at 24 h (pharmacokinetics in rat) was 11.2 ± 0.4 mL/min/kg, the “distribution among Aβ peptide species in rat brain and CSF” value (Aβ peptide species) was “same distribution among Aβ peptide species was recapitulated” and the AMES result (AMES) was “negative”. For the same molecule, the “CYP 3A4 HLM time-dependent inhib. KI” value (CYP3A4 [3]; HLM) was 82.5 µM and 83 µM, the ALT finding ([10]; 200 mg for 24 days) was “ALT elevations were observed” and the tolerability ([10]; dosed acutely) was “well tolerated”. The “Aβ1–37 and Aβ1–38 in plasma and CSF” value [10, 11] was “dose-dependent increase”, the “Aβ1–42 and Aβ1–40 in plasma and CSF” value [10, 11] was “decrease” and the “total Aβ1–x in plasma and CSF” value [10, 11] was “no change”.
